Source: paper PMC8791284 (SLAS discovery : advancing life sciences R & D, 2021)

Columns and labels:
[1] = test system: BRAF^V600E-expressing MEFs; test: Cell proliferation assay, BRAF^V600E MEFs; format: cell-based, mouse; conditions: versus other MEF panel lines, Fig. 1E
[2] = test system: KRAS^G12D-expressing MEFs; test: ATP-based cell viability assay; design: species or system mouse; conditions: Suppl. Fig. S3
In short: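 KRAS^G12D- and HRAS^WT-expressing mouse embryonic fibroblasts are dispensed onto plates pre-spotted with test compound from 10 mM stocks. Test compound is used at 5 μM final for the primary screen, or as serial dilutions for dose–response. After 72 h, CellTiter-Glo reagent is added, incubated 15 min, and luminescence is read. Each plate is checked by Z' factor and carries a reference HSP-90 inhibitor dose–response.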

[3] = test system: CDK9 (Ser2-RNA polymerase II phosphorylation); test: Western blot of phospho-Ser2 RNA polymerase II in KRAS^G12D MEFs; format: cell-based, mouse; conditions: 6 h, 0.1, 1 and 10 μM

`CCCS(=O)(=O)Nc1ccc(F)c(C(=O)c2c[nH]c3ncc(-c4ccc(Cl)cc4)cc23)c1F` [vemurafenib] was tested, and the “specific activity against BRAF^V600E-expressing MEFs” value [1] was “showed specific activity”.

With `CC(C)(C)c1nc(-c2cccc(NS(=O)(=O)c3c(F)cccc3F)c2F)c(-c2ccnc(N)n2)s1` [dabrafenib] the “specific activity against BRAF^V600E-expressing MEFs” value [1] was “showed specific activity”.

For `CC(C)(C)c1cnc(CSc2cnc(NC(=O)C3CCNCC3)s2)o1` [SNS032], the “sensitivity of KRAS^G12D MEFs versus HRAS^WT MEFs in cell viability assay” value [2] was “more sensitive” and the “phosphorylation level of Ser2-RNA polymerase II” value [3] was “diminished the Ser2 phosphorylation level in a dose-dependent manner”.
